# In ChEMBL document CHEMBL5705891, “Small-molecule kinase inhibitors provide insight into Mps1 cell cycle function” (Nat Chem Biol, 2010):
# Active and inactive are the calls of the source. The rule behind the calls is not given here.
# Assays:
# [1] = target: Calcium/calmodulin-dependent protein kinase kinase 2 (Homo sapiens) (UniProt Q96RR4); experiment: Inhibition of CAMKK2 (unknown origin) assessed as residual enzyme activity at 10 uM by Ambit kinase binding assay relative to control
# [2] = target: Death-associated protein kinase 1 (Homo sapiens) (UniProt P53355); experiment: Inhibition of DAPK1 (unknown origin) assessed as residual enzyme activity at 10 uM by Ambit kinase binding assay relative to control
# [3] = target: Myosin light chain kinase family member 4 (Homo sapiens) (UniProt Q86YV6); experiment: Inhibition of SgK085 (unknown origin) assessed as residual enzyme activity at 10 uM by Ambit kinase binding assay relative to control
# [4] = target: Mitogen-activated protein kinase 12 (Homo sapiens) (UniProt P53778); experiment: Inhibition of p38-gamma (unknown origin) assessed as residual enzyme activity at 10 uM by Ambit kinase binding assay relative to control
# Mitogen-activated protein kinase 12 (Homo sapiens), sequence (P53778 whole entry): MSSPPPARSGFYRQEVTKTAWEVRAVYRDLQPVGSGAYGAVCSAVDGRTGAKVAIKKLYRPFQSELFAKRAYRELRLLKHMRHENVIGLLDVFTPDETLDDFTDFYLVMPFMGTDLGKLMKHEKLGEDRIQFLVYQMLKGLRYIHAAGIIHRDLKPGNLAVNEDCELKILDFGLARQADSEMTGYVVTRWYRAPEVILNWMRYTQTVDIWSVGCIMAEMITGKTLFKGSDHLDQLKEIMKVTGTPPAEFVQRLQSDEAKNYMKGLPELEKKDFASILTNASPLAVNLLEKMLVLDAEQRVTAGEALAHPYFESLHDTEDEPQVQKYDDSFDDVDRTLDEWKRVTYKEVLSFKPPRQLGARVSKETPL
# [5] = target: SRSF protein kinase 1 (Homo sapiens) (UniProt Q96SB4); experiment: Inhibition of SRPK1 (unknown origin) assessed as residual enzyme activity at 10 uM by Ambit kinase binding assay relative to control
# SRSF protein kinase 1 (Homo sapiens), sequence (Q96SB4 whole entry): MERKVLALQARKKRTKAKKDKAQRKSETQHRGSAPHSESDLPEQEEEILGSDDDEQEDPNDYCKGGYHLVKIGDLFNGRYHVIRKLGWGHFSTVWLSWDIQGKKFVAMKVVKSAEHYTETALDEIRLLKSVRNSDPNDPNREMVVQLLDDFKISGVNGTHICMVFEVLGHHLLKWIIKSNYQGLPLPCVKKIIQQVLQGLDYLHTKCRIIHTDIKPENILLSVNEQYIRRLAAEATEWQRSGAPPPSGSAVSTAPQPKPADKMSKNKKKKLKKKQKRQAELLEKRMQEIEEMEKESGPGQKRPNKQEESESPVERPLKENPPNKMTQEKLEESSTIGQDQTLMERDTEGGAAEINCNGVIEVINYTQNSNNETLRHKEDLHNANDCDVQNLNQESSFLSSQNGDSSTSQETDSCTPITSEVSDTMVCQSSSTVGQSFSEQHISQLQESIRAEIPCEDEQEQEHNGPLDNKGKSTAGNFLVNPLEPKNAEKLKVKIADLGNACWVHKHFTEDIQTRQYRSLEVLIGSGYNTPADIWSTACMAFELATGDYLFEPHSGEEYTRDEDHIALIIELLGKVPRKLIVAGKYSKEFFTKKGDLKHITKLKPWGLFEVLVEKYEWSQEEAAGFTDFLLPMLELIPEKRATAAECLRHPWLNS
# [6] = target: Serine/threonine-protein kinase 26 (Homo sapiens) (UniProt Q9P289); experiment: Inhibition of MST4 (unknown origin) assessed as residual enzyme activity at 10 uM by Ambit kinase binding assay relative to control
# Serine/threonine-protein kinase 26 (Homo sapiens), sequence (Q9P289 2-416 limits assumed): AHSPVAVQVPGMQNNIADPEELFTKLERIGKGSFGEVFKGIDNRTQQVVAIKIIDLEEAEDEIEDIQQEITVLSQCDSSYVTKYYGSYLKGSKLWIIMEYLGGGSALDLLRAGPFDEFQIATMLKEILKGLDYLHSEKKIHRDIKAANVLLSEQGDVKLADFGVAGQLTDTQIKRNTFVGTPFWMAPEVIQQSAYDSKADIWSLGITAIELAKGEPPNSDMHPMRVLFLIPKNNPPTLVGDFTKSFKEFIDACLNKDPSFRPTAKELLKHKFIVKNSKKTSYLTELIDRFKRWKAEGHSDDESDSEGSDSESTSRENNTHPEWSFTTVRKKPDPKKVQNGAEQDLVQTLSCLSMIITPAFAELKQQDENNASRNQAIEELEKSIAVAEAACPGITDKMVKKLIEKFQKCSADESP
# [7] = target: Ribosomal protein S6 kinase alpha-5 (Homo sapiens) (UniProt O75582); experiment: Inhibition of RPS6KA5 kinase domain 2 (unknown origin) assessed as residual enzyme activity at 10 uM by Ambit kinase binding assay relative to control
# [8] = target: Serine/threonine-protein kinase ULK3 (Homo sapiens) (UniProt Q6PHR2); experiment: Inhibition of ULK3 (unknown origin) assessed as residual enzyme activity at 10 uM by Ambit kinase binding assay relative to control
# Serine/threonine-protein kinase ULK3 (Homo sapiens), sequence (Q6PHR2 whole entry): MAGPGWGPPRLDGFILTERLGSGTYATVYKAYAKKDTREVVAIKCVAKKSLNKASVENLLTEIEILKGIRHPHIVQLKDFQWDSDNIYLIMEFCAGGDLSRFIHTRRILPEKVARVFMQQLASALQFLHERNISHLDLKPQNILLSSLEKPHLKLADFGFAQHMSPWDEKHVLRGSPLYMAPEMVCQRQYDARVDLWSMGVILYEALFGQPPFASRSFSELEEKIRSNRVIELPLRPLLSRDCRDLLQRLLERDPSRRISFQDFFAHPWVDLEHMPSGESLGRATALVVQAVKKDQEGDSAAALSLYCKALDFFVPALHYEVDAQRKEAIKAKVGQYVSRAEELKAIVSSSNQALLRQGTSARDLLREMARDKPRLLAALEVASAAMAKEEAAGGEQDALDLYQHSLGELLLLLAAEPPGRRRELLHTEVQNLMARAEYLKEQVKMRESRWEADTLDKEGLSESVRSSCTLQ
# [9] = target: Serine/threonine-protein kinase 25 (Homo sapiens) (UniProt O00506); experiment: Inhibition of YSK1 (unknown origin) assessed as residual enzyme activity at 10 uM by Ambit kinase binding assay relative to control
# [10] = test system: U2OS; experiment: Reversal of nocodazole-induced mitotic arrest in human U2OS cells assessed as Ser10 phosphorylated Histone H3-positive 4c population at 5 uM incubated for 16 hrs by flow cytometry (reference value: 94 %); assay type: functional
# [11] = test system: U2OS; experiment: Induction of aneuploidy in UTRM10 cells (unknown origin) expressing LAP-tagged Mps1 M602Q mutant at 5 uM treated for 48 hrs by FACS analysis; assay type: functional, cell-based
# Procedure, shortened: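 UTRM10 cells expressing RNAi-resistant LAP-Mps1 WT or M602Q were treated with compound or DMSO for 48 h, then DNA content was analysed by FACS.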
# [12] = test system: U2OS; experiment: Reversal of paclitaxel-induced mitotic arrest in human U2OS cells assessed as Ser10 phosphorylated Histone H3-positive 4c population at 10 uM incubated for 16 hrs by flow cytometry (reference value: 25 %); assay type: functional
# [13] = test system: U2OS; experiment: Reversal of s-trityl cysteine-induced mitotic arrest in human U2OS cells assessed as accumulation of 4N phosphorylated Histone H3-negative cells incubated for 16 hrs by flow cytometry; assay type: functional, cell-based; details: dose 5-10 µM
# [14] = test system: U2OS; experiment: Reversal of nocodazole-induced mitotic arrest in human U2OS cells assessed as Ser10 phosphorylated Histone H3-positive 4c population at 10 uM incubated for 16 hrs by flow cytometry (reference value: 94 %); assay type: functional
# [15] = target: Aurora kinase B (Homo sapiens) (UniProt Q96GD4); experiment: Inhibition of Aurora B activation in human U2OS cells by Western blot analysis; assay type: cell-based
# Aurora kinase B (Homo sapiens), sequence (Q96GD4 whole entry): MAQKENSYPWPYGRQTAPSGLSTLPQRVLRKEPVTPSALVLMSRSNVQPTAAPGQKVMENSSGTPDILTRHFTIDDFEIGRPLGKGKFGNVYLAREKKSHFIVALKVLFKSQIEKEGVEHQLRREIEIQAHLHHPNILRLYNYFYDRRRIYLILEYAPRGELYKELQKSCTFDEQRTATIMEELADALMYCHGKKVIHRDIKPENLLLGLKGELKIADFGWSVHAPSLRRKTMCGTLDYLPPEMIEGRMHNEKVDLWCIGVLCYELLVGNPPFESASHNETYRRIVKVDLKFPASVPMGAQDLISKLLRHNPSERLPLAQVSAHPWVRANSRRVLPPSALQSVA
# [16] = test system: Receptor-type tyrosine-protein kinase FLT3 (Homo sapiens), P36888 [D835Y]; experiment: Inhibition of FLT3 D835Y mutant (unknown origin) assessed as residual enzyme activity at 10 uM by Ambit kinase binding assay relative to control
# [17] = test system: HCT-116; experiment: Antiproliferative activity against human HCT-116 cells with p53-/- at 10 uM measured after 96 hrs in presence of Z-VAD-FMK by Syto60 staining based assay; assay type: functional, cell-based
# [18] = target: Myosin-IIIb (Homo sapiens) (UniProt Q8WXR4); experiment: Inhibition of MYO3B (unknown origin) assessed as residual enzyme activity at 10 uM by Ambit kinase binding assay relative to control
# Myosin-IIIb (Homo sapiens), sequence (Q8WXR4 whole entry): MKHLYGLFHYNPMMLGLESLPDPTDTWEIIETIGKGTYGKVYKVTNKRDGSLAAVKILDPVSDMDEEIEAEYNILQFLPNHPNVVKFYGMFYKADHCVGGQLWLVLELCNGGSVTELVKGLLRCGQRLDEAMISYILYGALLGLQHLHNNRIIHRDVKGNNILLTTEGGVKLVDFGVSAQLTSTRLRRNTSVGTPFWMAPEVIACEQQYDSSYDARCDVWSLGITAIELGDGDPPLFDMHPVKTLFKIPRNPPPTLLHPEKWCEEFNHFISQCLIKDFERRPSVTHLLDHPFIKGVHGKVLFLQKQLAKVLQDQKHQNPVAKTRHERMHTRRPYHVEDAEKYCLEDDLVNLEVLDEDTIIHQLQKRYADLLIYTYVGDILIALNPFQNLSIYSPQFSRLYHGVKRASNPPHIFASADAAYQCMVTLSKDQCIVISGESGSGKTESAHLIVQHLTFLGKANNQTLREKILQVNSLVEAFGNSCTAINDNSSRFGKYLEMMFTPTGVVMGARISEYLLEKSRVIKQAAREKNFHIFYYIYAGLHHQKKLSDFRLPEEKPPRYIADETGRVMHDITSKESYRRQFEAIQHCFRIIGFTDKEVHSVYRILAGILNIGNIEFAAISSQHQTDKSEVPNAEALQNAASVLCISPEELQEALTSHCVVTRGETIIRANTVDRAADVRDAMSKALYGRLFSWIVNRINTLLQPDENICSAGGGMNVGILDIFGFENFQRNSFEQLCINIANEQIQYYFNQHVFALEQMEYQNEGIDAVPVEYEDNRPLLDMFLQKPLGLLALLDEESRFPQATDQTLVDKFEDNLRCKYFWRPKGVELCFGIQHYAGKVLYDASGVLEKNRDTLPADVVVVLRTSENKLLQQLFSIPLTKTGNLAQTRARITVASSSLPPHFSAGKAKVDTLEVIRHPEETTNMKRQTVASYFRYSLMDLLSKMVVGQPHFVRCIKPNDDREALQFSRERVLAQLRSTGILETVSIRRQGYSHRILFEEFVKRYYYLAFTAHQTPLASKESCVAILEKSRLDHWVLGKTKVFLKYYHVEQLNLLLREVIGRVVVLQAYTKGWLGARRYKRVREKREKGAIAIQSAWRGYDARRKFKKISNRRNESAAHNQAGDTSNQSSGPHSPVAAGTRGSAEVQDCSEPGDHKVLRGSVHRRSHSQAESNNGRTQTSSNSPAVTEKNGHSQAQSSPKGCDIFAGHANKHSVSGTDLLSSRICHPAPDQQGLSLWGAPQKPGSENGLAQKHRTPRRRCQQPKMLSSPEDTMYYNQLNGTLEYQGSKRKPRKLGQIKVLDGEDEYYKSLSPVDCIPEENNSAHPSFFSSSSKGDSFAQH
# [19] = test system: U2OS; experiment: Reversal of paclitaxel-induced mitotic arrest in human U2OS cells assessed as Ser10 phosphorylated Histone H3-positive 4c population at 5 uM incubated for 16 hrs by flow cytometry (reference value: 25 %); assay type: functional
# [20] = test system: HCT-116; experiment: Antiproliferative activity against human HCT-116 cells with p53-/- assessed as loss of clonal survival upto 10 uM incubated for 10 days by crystal violet staining based assay; assay type: functional, cell-based; details: time 10.0 day
# Procedure, shortened: (§1)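 Colony outgrowth: cells plated at 200 cells per 60-mm dish, exposed to compound or DMSO vehicle and stained with crystal violet after 10 days. HCT116 grown in McCoy's 5A; A549 and HeLa in DMEM; hTERT-RPE1 in DMEM/F-12. All media had 10% FBS and penicillin/streptomycin, 37°C, 5% CO2. Quantified from 3 independent experiments, mean + SD, Student's t test.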
# [21] = test system: HCT-116; experiment: Cytotoxicity against human HCT-116 cells assessed as loss of clonal survival at 5 to 10 uM incubated for 10 days by crystal violet staining based assay; assay type: functional, cell-based; details: dose 5-10 µM, time 10.0 day; procedure, shortened: as §1
# [22] = test system: TERT-RPE1; experiment: Antiproliferative activity against hTERT-RPE1 cells assessed as loss of clonal survival upto 25 uM incubated for 10 days by crystal violet staining based assay; assay type: toxicity, cell-based; details: human, tert-rpe1, 240 h, time 10 day; procedure, shortened: as §1
# [23] = test system: HCT-116; experiment: Induction of apoptosis in human HCT-116 cells assessed as increase in cleaved PARP level at 5 to 10 uM measured after 48 hrs by immunoblot analysis; assay type: functional, cell-based; details: dose 5-10 µM
# [24] = test system: HeLa S3; experiment: Reversal of nocodazole-induced mitotic arrest in human HeLa S3 cells expressing histone H2B-GFP assessed as DNA decondensation at 10 uM measured for 20 to 60 mins by immunofluorescence analysis; assay type: functional, cell-based; details: time 20-60 min
# Procedure, shortened: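 HeLa S3 H2B-GFP cells were held in nocodazole (200 ng·ml⁻¹) with or without inhibitor. Mitotic exit was scored as DNA decondensation and nuclear envelope reassembly, imaged every 5 min (60X objective); 150 cells counted per population.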
# [25] = target: Mitogen-activated protein kinase 7 (Homo sapiens) (UniProt Q13164); experiment: Inhibition of ERK5 (unknown origin) assessed as residual enzyme activity at 10 uM by Ambit kinase binding assay relative to control
# Mitogen-activated protein kinase 7 (Homo sapiens), sequence (Q13164 2-816 limits assumed): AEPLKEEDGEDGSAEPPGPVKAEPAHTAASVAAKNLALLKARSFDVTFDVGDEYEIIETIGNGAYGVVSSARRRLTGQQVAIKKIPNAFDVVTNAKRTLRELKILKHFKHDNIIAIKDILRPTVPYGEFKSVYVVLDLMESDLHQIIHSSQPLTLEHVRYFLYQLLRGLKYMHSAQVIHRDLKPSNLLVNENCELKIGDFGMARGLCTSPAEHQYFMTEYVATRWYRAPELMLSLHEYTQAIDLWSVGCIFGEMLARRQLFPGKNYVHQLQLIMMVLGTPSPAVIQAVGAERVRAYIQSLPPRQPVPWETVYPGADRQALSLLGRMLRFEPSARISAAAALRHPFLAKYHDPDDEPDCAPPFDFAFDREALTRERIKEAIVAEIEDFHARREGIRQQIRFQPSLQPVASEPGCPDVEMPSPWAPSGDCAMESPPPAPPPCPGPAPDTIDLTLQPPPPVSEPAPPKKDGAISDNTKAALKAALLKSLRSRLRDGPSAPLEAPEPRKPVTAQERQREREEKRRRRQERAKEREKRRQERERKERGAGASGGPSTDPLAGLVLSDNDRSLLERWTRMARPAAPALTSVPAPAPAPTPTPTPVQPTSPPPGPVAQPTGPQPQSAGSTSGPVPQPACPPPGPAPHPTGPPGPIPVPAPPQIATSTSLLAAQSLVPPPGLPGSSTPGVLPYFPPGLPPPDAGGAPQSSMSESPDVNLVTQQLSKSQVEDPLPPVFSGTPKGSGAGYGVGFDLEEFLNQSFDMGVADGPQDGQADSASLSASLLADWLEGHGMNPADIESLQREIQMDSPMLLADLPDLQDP
# [26] = test system: HCT-116; experiment: Induction of aneuploidy in human HCT-116 cells at 10 uM incubated for 4 days by FACS analysis; assay type: functional, cell-based; details: time 4.0 day
# Procedure, shortened: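 HCT116 cells were treated with 10 μM compound or DMSO vehicle for the indicated times up to 96 h, then DNA content was profiled by flow cytometry.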
# [27] = target: Mitogen-activated protein kinase 3 (Homo sapiens) (UniProt P27361); experiment: Inhibition of ERK1 (unknown origin) assessed as residual enzyme activity at 10 uM by Ambit kinase binding assay relative to control
# [28] = test system: A549; experiment: Antiproliferative activity against human A549 cells at 10 uM incubated for 4 days by Syto60 staining based assay; assay type: functional, cell-based; details: time 4.0 day
# Calcium/calmodulin-dependent protein kinase kinase 2 (Homo sapiens), sequence (Q96RR4 2-588 limits assumed): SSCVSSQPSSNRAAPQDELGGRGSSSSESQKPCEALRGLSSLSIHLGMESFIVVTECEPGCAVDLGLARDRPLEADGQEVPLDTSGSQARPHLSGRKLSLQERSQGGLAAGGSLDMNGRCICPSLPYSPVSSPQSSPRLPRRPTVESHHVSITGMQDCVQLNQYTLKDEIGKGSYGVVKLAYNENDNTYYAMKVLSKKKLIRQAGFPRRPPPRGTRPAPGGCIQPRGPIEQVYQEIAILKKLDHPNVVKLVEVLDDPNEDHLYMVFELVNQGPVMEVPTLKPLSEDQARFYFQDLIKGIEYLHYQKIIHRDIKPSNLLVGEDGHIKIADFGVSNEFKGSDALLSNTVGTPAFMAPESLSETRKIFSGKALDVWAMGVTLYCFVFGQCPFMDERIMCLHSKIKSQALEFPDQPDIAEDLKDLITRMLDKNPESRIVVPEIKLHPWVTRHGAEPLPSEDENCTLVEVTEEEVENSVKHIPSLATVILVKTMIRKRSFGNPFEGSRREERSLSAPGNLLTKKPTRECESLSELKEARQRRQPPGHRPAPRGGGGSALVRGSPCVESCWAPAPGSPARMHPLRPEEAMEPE
smiles,measurement,setting,value
O=C1c2ccccc2-c2n[nH]c3cccc1c23,Activity,[1],26%
same,Activity,[2],1.4%
same,Activity,[3],0.25%
same,Activity,[4],21%
same,Activity,[5],32%
same,Activity,[6],2.4%
same,Activity,[7],12%
same,Activity,[8],11%
same,Activity,[9],28%
COc1cc(N2CCC(O)CC2)ccc1Nc1cc(Nc2ccccc2S(=O)(=O)C(C)C)c2cc[nH]c2n1,Activity,[10],8%
same,Activity,[11],Active
same,Activity,[12],1%
same,Activity,[13],Dose-Dependent Effect
same,Activity,[14],1%
same,inhibition,[15],Active
same,Activity,[16],24%
same,Activity,[17],Active
same,Activity,[18],28%
same,Activity,[19],15%
same,Activity,[20],Active
same,Activity,[21],Active
same,Activity,[22],Toxic
same,Activity,[23],Active
same,Activity,[24],Active
same,Activity,[25],11%
same,Activity,[26],Active
same,Activity,[27],23%
same,Activity,[28],Active
